ChEMBL document CHEMBL1126609, “5-HT3 receptor antagonists. 2. 4-Hydroxy-3-quinolinecarboxylic acid derivatives” (J Med Chem, 1993)

Experiments:
Canis familiaris [1] = assay: Mean percentage reduction due to cisplatin-induced emetic episodes in dog after an intravenous administration of 0.03 mg/kg of drug; type: functional, Canis lupus familiaris
In short: (§1)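 Adult male fasted beagles (9–15 kg) received drug 30 min (iv) or 60 min (po) before cisplatin 3 mg/kg iv, dissolved by sonication in saline. Dogs were then observed 6 h, with emesis defined as productive regurgitation. Episode counts and latency were compared with controls (n = 7), using 2–4 dogs per dose. Dogs that never vomited were assigned 360 min latency.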

Canis familiaris [2] = assay: Mean percentage reduction due to cisplatin-induced emetic episodes in dog after an intravenous administration of 0.01 mg/kg of drug; type: functional, Canis lupus familiaris; in short: as §1
Canis familiaris [3] = assay: Mean percentage reduction due to cisplatin-induced emetic episodes in dog after an peroral administration of 1.0 mg/kg of drug; type: functional, Canis lupus familiaris; details: route oral; in short: as §1
Canis familiaris [4] = assay: Mean percentage increase emetic latency in dog after an intravenous administration of 0.3 mg/kg of drug (when dogs did not vomit,360min); type: functional, Canis lupus familiaris; in short: as §1
Canis familiaris [5] = assay: Mean percentage reduction due to cisplatin-induced emetic episodes in dog after an peroral administration of 0.1 mg/kg of drug; type: functional, Canis lupus familiaris; details: route oral; in short: as §1
Canis familiaris [6] = assay: Mean percentage increase emetic latency in dog after an intravenous administration of 0.01 mg/kg of drug; type: functional, Canis lupus familiaris; in short: as §1
Canis familiaris [7] = assay: Mean percentage reduction due to cisplatin-induced emetic episodes in dog after an intravenous administration of 0.3 mg/kg of drug; type: functional, Canis lupus familiaris
In short: (§2)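 Adult male fasted beagle dogs (9-15 kg) received test drug iv 30 min before cisplatin (3 mg/kg, iv, in saline) and were monitored for 6 h. Episodes were counted as productive regurgitation of stomach contents. Percent reduction is versus the control group (n = 7); n = 2-4 dogs per dose.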

Canis familiaris [8] = assay: Mean percentage increase emetic latency in dog after an intravenous administration of 0.03 mg/kg of drug; type: functional, Canis lupus familiaris; in short: as §1
[9] = target: T1, Serotonin 3 (5-HT3) receptor (Rattus norvegicus, UniProt P35563+Q9JJ16); assay: Binding affinity against radioligand [3H]quipazine labeled 5-hydroxytryptamine 3 receptor sites in neuroblastoma-glioma (NG108-15) cells.
T1 sequence (P35563 whole entry): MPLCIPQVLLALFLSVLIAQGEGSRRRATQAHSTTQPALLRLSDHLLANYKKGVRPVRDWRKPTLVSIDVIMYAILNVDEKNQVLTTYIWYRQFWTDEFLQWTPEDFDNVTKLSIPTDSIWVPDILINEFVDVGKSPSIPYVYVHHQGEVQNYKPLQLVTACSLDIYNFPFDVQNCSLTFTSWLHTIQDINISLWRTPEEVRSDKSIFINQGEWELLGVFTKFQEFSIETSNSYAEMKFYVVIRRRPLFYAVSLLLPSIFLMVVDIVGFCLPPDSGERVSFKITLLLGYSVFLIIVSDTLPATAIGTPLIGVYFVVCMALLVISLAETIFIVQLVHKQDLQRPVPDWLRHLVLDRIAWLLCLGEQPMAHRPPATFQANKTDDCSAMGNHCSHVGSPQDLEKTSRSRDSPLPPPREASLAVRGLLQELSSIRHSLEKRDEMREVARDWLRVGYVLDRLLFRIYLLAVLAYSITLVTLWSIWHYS
T1 sequence (Q9JJ16 whole entry): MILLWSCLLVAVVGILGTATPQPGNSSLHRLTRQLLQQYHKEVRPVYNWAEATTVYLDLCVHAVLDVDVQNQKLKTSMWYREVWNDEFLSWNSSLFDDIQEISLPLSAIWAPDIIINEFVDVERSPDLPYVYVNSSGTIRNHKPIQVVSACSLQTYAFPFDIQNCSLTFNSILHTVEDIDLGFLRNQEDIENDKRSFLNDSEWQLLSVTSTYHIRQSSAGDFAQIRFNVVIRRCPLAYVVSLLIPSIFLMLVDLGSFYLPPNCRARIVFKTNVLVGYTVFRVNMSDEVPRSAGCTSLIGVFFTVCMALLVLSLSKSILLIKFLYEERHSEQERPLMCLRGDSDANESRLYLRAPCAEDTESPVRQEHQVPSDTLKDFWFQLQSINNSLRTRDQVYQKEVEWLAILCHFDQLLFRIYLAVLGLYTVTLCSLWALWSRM

Canis familiaris [10] = assay: Mean percentage increase emetic latency in dog after an peroral administration of 0.1 mg/kg of drug; type: functional, Canis lupus familiaris; details: route oral; in short: as §1
Canis familiaris [11] = assay: Mean percentage increase emetic latency in dog after an peroral administration of 1.0 mg/kg of drug; type: functional, Canis lupus familiaris; details: route oral; in short: as §1
Canis familiaris [12] = assay: Mean percentage reduction due to cisplatin-induced emetic episodes in dog after an intravenous administration of 0.1 mg/kg of drug; type: functional, Canis lupus familiaris; in short: as §2
Canis familiaris [13] = assay: Mean percentage increase emetic latency in dog after an intravenous administration of 0.1 mg/kg of drug; type: functional, Canis lupus familiaris
In short: (§3)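 Adult male fasted beagle dogs (9-15 kg), fed on the day of the experiment; test drug given iv 30 min before cisplatin (3 mg/kg, iv, dissolved by sonication in saline). Dogs were monitored for 6 h. Emesis was defined as productive regurgitation of stomach contents.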

[14] = target: Serotonin 3 (5-HT3) receptor (Rattus norvegicus) (UniProt P35563+Q9JJ16); assay: In vivo inhibitory concentration after 5 minutes against 5-hydroxytryptamine 3 receptor induced bradycardia [bezold-jarisch (B-J) reflex test] in rat by intravenous administration; type: functional, organism-based
In short: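 Compounds given iv. The 5-HT-induced bradycardia (Bezold–Jarisch reflex) was measured at 5 min. ED50 is the dose reducing the bradycardia by 50%, from four determinations.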

Canis familiaris [15] = assay: Mean percentage reduction due to cisplatin-induced emetic episodes in dog after an intravenous administration of 1 mg/kg of drug; type: functional, Canis lupus familiaris; in short: as §2
Canis familiaris [16] = assay: Mean percentage increase emetic latency in dog after an intravenous administration of 1 mg/kg of drug (when dogs did not vomit, 360 min); type: functional, Canis lupus familiaris; in short: as §3
Canis familiaris [17] = assay: Mean percentage increase emetic latency in dog after an intravenous administration of 0.3 mg/kg of drug; type: functional, Canis lupus familiaris; in short: as §3

SMILES | Ki [9] [nM] | ED50 [14] [mg/kg] | also measured
CN1C2CCC1CC(NC(=O)c1cnc3ccccc3c1O)C2 (stereo in doubt; 6f) | 1.5 |  | Reduction (Canis familiaris [1]): 54%; Reduction (Canis familiaris [2]): 44%; Increase (Canis familiaris [3]): 88%; Increase (Canis familiaris [4]): >284%; Reduction (Canis familiaris [5]): 64%; Increase (Canis familiaris [6]): 14%; Reduction (Canis familiaris [7]): 100%; Increase (Canis familiaris [8]): 23%; Increase (Canis familiaris [10]): 32%; Increase (Canis familiaris [11]): 142%; Reduction (Canis familiaris [12]): 80%; Increase (Canis familiaris [13]): 116%
CN1C2CCC1CC(NC(=O)c1cnc3ccccc3c1N)C2 (stereo not drawn) | > 100 |  | 
CN1C2CCCC1CC(NC(=O)c1nn(C)c3ccccc13)C2 (stereo not drawn) |  | 0.019 | 
Cc1nc2ccccc2c(O)c1C(=O)OC1CC2CCC(C1)N2C (stereo not drawn) | 58 |  | 
CN1C2CCC1CC(NC(=O)c1c(O)c3ccccc3[nH]c1=O)C2 (stereo not drawn) | 7.6 |  | 
Cc1nccn1CC1CCc2c(c3ccccc3n2C)C1=O (stereo not drawn) [ONDANSETRON] |  | 0.021 | Reduction (Canis familiaris [15]): 100%; Reduction (Canis familiaris [7]): 61%; Increase (Canis familiaris [16]): >284%; Reduction (Canis familiaris [12]): 18%; Increase (Canis familiaris [17]): 115%; Increase (Canis familiaris [13]): 33%
CN1C2CCCC1CC(NC(=O)c1cnc3ccccc3c1O)C2 (stereo not drawn) | 30 |  | 
CN1C2CCC1CC(NC(=O)c1c(O)c3cccnc3n(-c3ccccc3)c1=O)C2 (stereo not drawn) | 14 |  | 
CN1C2CCC1CC(NC(=O)c1cnc3ccccc3c1)C2 (stereo not drawn) | > 100 |  | 
CN1C2CCC1CC(NC(=O)c1cnc3ccccc3c1O)C2 (stereo in doubt; 6h) | 100 |  | 
CN1C2CCC1CC(OC(=O)c1cnc3ccccc3c1O)C2 (stereo not drawn) | 6.1 | 0.0017 | 
Cc1nc2ccccc2c(O)c1C(=O)NC1CC2CCC(C1)N2C (stereo not drawn) | 7.2 | 0.015 | 
O=C(NC1CCN2CCCC1C2)c1cnc2ccccc2c1O (stereo not drawn) | 18 |  | 
CN1C2CCC1CC(OC(=O)c1c(O)c3cccnc3n(-c3ccccc3)c1=O)C2 (stereo not drawn) | > 100 |  | 
CCCCn1c(=O)c(C(=O)NC2CC3CCC(C2)N3C)c(O)c2cccnc21 (stereo not drawn) | 6.4 | > 0.1 | 
CN1C2CCC1CC(OC(=O)c1cnc3ccccc3c1)C2 (stereo not drawn) | 66.9 | 0.37 | 
Cc1ccc2c(O)c(C(=O)NC3CC4CCC(C3)N4C)cnc2n1 (stereo not drawn) | > 100 |  | 
CCCCn1c(=O)c(C(=O)OC2CC3CCC(C2)N3C)c(O)c2cccnc21 (stereo not drawn) | > 100 |  | 
CN1C2CCC1CC(NC(=O)c1c(O)nc3ccccc3c1O)C2 (stereo not drawn) |  | 0.22 | 
Cc1ccc2c(O)c(C(=O)OC3CC4CCC(C3)N4C)cnc2n1 (stereo not drawn) | > 100 |  | 
CCCCn1c(=O)c(C(=O)NC2CC3CCC(C2)N3C)c(O)c2ccccc21 (stereo not drawn) | 0.48 | 0.29 | 
CN1C2CCC1CC(NC(=O)c1cnc3ccccc3c1Cl)C2 (stereo not drawn) | 85 |  | 
CN1C2CCC1CC(NC(=O)c1c(O)c3ccccc3n(-c3ccccc3)c1=O)C2 (stereo not drawn) | 1.4 | 0.073 | 
CCCCn1c(=O)c(C(=O)OC2CC3CCC(C2)N3C)c(O)c2ccccc21 (stereo not drawn) | > 100 |  | 
